TAAR1 antag: human TAAR1 antagonists, primary screen, Fluo-8 calcium fluorescence, CHO RD-HGA16 cells; Trace amine-associated receptor 1 (Homo sapiens), Q96RJ0; antagonist; inhibition, % at 3 µM; actives 1.5% (n = 360,000);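 active means inhibition above a per-plate cutoff, the mean inhibition of test compounds on that plate plus 3 SD, cut at about 49% in these data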
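System: CHO RD-HGA16 cells bearing hTAAR1. Reagent: EC80 β-phenethylamine stimulus. Schedule: seeding 17-24 h prior, 75-min 37 °C, 30-min RT dye loading. Signal: Fluo-8 intracellular calcium dye fluorescence, real-time kinetic reads. Read-out: % inhibition from peak post-agonist over basal fluorescence ratio. Benchmarks: vehicle wells and EC80 agonist wells. Replicates: n of 1.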
OX1R antag-1: antagonists of human orexin 1 receptor (OX1R). Orexin/Hypocretin receptor type 1 (Homo sapiens), O43613. OX1R-expressing cells, FRET antagonist read-out. inhibition, % at 6.6 µM. actives 1.8% (n = 330,000). AID 485270, 2010; in the data active means inhibition mostly above about 38%, no sharp cut-off; inactive means mostly below about 40%
Target sequence (O43613 whole entry, looked up): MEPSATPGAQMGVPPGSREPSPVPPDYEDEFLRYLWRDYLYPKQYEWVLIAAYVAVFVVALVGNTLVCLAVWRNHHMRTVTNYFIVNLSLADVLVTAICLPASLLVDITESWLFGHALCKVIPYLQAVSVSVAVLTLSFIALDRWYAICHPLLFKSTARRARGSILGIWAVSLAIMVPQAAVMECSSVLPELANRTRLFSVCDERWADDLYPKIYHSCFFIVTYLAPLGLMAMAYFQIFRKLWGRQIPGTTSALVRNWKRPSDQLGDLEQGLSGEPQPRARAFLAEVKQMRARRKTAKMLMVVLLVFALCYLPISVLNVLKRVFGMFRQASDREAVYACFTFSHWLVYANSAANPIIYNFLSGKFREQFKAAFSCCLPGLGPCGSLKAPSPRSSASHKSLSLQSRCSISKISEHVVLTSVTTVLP
OX1R antag-2: OX1R (HCRTR1) antagonists, primary screen, fluorescence, CHO/OX1R cells, Fluo-8 calcium, orexin A. Orexin/Hypocretin receptor type 1 (Homo sapiens), O43613. Fluo-8 calcium fluorescence. inhibition, % at 5 µM. actives 0.43% (n = 330,000);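 active means inhibition above its plate's threshold, mean inhibition of all tested compounds on the plate plus 3 SD, cut at about 37% in these data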
TAAR1 agonist: human TAAR1 agonists, primary screen, Fluo-8 calcium fluorescence, CHO RD-HGA16 cells. activation, % at 3 µM. actives 0.99% (n = 360,000). vehicle wells 0%, saturating PEA agonist 100%. AID 624467, 2012;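 active means activation above the mean activation of all test compounds in the run plus 3 SD, cut at about 38% in these data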
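System: CHO RD-HGA16 cells carrying human TAAR1 plus Gα16; Incubation: 17-24 h seeding, 75 min 37 °C dye, 30 min RT; Measured by: Fluo-8 fluorescence, 5 s baseline then 140 s kinetic read; Control set: DMSO and PEA EC100; Replication: single well for each compound.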
CHO parental Ca: ATP-evoked calcium signal inhibitors, parental CHO, primary screen, counter-screen for OX1R antagonist project, cell-based, fluorescence, Fluo-8 calcium dye. parental CHO-K1, ATP-induced calcium, Fluo-8 fluorescence. inhibition, % at 5.6 µM. actives 0.63% (n = 330,000);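 active means inhibition above that plate's mean sample inhibition plus 3 SD, cut at about 26% in these data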
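Material: parental CHO cells / Compound: single nominal dose of 5.6 µM per compound / Signal: Fluo-8 fluorescence / Replicates: singlicate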
OX1R Fluo8 conf: OX1R (HCRTR1) antagonists, confirmation, fluorescence, CHO/OX1R cells, Fluo-8 calcium, orexin A. actives 38% (n = 1,100). orexin A calcium Fluo-8 fluorescence. shares compounds with OX1R antag-2. inhibition, % at 5 µM; in the data active means inhibition above about 29%
CHO Ca counter: ATP-evoked calcium inhibition in parental CHO, counter-screen for OX1R antagonist project, cell-based, fluorescence, CHO-K1, triplicate. actives 9.3% (n = 1,100). inhibition, % at 5.6 µM. ATP-induced calcium, Fluo-8 fluorescence. AID 492965, 2010. shares compounds with OX1R antag-2;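 active means inhibition above a per-plate limit, the mean inhibition of that plate's test compounds plus 3 SD, cut at about 25% in these data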
Hits are given with their value; – = inactive; · = not tested or not shown. Hits are enriched below; roughly 4% of the tested compounds scored in any of these assays.

SMILES	TAAR1 antag	OX1R antag-1	OX1R antag-2	TAAR1 agonist	CHO parental Ca	OX1R Fluo8 conf	CHO Ca counter
CNc1cc(CSC)nc(SCc2ccc(Cl)cc2Cl)n1	–	–	53.0	–	–	–	–
CC1CCC/C(=N\NC(=S)Nc2ccccc2)C1 (stereo not drawn)	–	–	–	–	–	–	–
Cc1ccc(CNc2nc(C)cs2)cc1	–	–	–	–	–	·	·
Cc1ccc(NC(=O)C(OC(=O)c2ccc(C=O)cc2)c2ccccc2)cc1Cl (stereo not drawn)	·	–	–	·	–	31.9	–
Cc1nn(-c2ccccc2)c(C)c1NC(=O)COC(=O)c1ccc(Cl)c(S(N)(=O)=O)c1	53	–	–	–	–	·	·
O=C(Nc1ccc(S(=O)(=O)N2CCc3ccccc32)cc1)c1ccc2c(c1)OCO2	–	–	–	–	–	–	–
Cc1ccccc1Cn1c(C)c(C(=O)NCC(C)C)sc1=O	–	·	·	–	·	·	·
COc1ccccc1C(=O)CC(=O)C(=O)Nc1cccc([N+](=O)[O-])c1C	–	–	–	–	–	·	·
CS(=O)(=O)Oc1ccc(Br)cc1/C=C1/N=C(c2ccco2)OC1=O	–	–	–	–	–	·	·
O=C(OCc1cccc([N+](=O)[O-])c1)c1cc2ccccc2oc1=O	–	–	–	–	–	–	–
COc1ccc(/C=C2\C(=O)NC(=S)N2C(=O)c2ccc(F)cc2)cc1	–	–	–	–	–	–	–
CC[C@]12c3[nH]c4cc(CCC(=O)N(C)C)ccc4c3CCN1C(=O)[C@@H](CC(=O)NCCC1=CCCCC1)C[C@@H]2C(=O)N1CCN(C(=O)c2ccco2)CC1	–	–	–	–	–	·	·
NS(=O)(=O)c1ccc(CNC(=O)C(Cc2ccccc2)NS(=O)(=O)c2ccccc2F)cc1 (stereo not drawn)	–	–	–	–	–	–	–
COC(=O)c1c(C)nc2c(c(SC)nn2-c2ccccc2)c1N	–	–	–	–	–	·	·
O=C(N/C(=C/c1cccc(Br)c1)c1nc(=S)[nH][nH]1)c1ccccc1	–	–	–	–	–	48.5	–
Cc1ccc(S(=O)(=O)N2CCCC2C(=O)NC2CCCCC2)cc1 (stereo not drawn)	–	57	–	–	–	·	·
Cc1ccc2nc(NCCc3ccccc3)c3nncn3c2c1	–	·	·	–	·	·	·
O=C(OCCc1cc2ccccc2c(=O)o1)c1ccccc1C(F)(F)F	–	–	–	–	–	–	–
C=CCn1c(SCC(=O)Nc2sccc2C(N)=O)nc2ccc(Cl)cc2c1=O	–	–	53	–	–	–	–
CC(C)Nc1oc(-c2cccc3ccccc23)nc1C#N	–	–	–	–	–	·	·
COc1ccc2c(COC(=O)c3cccc(S(=O)(=O)NCC(C)C)c3)cc(=O)oc2c1	65.4	–	46.0	–	–	42.2	–
Cc1ccc(C(=O)N/C(=C\c2ccc(Br)cc2)c2nc(=S)[nH][nH]2)cc1	–	–	–	–	–	·	·
COc1cc(F)ccc1-c1csc(C(O)c2ccccc2)n1 (stereo not drawn)	–	·	·	–	·	·	·
C[C@H]1CN([C@@H](C)CO)C(=O)CCCn2nncc2CO[C@@H]1CN(C)C(=O)c1ccncc1	–	·	·	–	·	·	·
CCOc1cccc(-c2c(C(=O)N/N=C/c3c(F)cccc3Cl)nnn2-c2nonc2N)c1	–	–	–	–	–	35.0	–
SMILES	TAAR1 antag	OX1R antag-1	OX1R antag-2	TAAR1 agonist	CHO parental Ca	OX1R Fluo8 conf	CHO Ca counter
CCOc1ccc(C(=O)NNC(=O)CN2C(=O)C3CC=CCC3C2=O)cc1OC (stereo not drawn)	–	–	–	–	–	·	·
CCCn1c(N)c(C(=O)CSc2nc3ccccc3s2)c(=O)[nH]c1=O	–	–	45	–	–	–	–
COc1ccc2c(c1)[C@@]1(OCCC=C[C@H]1C)C(=O)N2CC1CC1	–	·	·	–	·	·	·
O=C(CSc1cn(CCNC(=O)c2ccc3ccccc3c2)c2ccccc12)NCc1ccco1	–	–	–	–	–	–	–
N#Cc1c(C(F)(F)F)cc(-c2ccco2)nc1SCc1ccccn1	–	–	–	–	–	–	–
O=C(CSCc1cccc(CSCC(=O)Nc2ccc3ccccc3c2)n1)Nc1ccc2ccccc2c1	–	–	–	–	–	30.5	–
Clc1ccc(OCc2nnc3n2CCCCC3)c(Cl)c1	–	–	–	–	–	·	·
CC(c1cccs1)N(Cc1ccco1)C(=O)Nc1ccc(Cl)c(Cl)c1 (stereo not drawn)	–	–	44	–	–	–	–
O=C(NCCCc1ccccc1)c1cccc(S(=O)(=O)N2CCOCC2)c1	–	–	–	–	–	·	·
Cc1cc(C)c(NC(=O)CN(C)CC(=O)Nc2cccc(S(=O)(=O)N(C)c3ccccc3)c2)c(C)c1	89	–	37	44	–	–	–
O=[N+]([O-])c1cc2c(c(CSc3nnc(Nc4ccccc4)s3)c1)OCOC2	53	–	–	–	–	·	·
COc1ccc(C(=O)/C(C#N)=N/Nc2ccc([N+](=O)[O-])cc2)cc1	–	–	–	–	–	–	55
CCCCn1c(=O)[nH]c2nc3cc(N)ccc3nc2c1=O	–	–	60.6	–	–	34.7	28.6
CCN(CC)C(=O)C1c2ccccc2Oc2ccccc21	–	–	–	–	–	–	–
COc1ccc(OC)c(C(=O)NC(CC(N)=O)c2ccc(NC(C)C)c([N+](=O)[O-])c2)c1 (stereo not drawn)	–	–	–	–	–	·	·
Cc1ccc2c(c1)nnn2C1CCN(S(=O)(=O)c2cccc(S(=O)(=O)N(C)C)c2)CC1	56	–	–	–	–	38	25
CCN(CC)c1ccc(C(=O)N/N=C/c2ccc(OC)cc2OC)cc1	–	–	41	–	–	34	–
CCOC(=O)C1=C(COC(=O)/C=C/c2ccccc2Cl)NC(=O)NC1C (stereo not drawn)	–	–	–	–	–	·	·
Cc1ncc(CO)c2c1Oc1nc(-c3ccccc3F)nc(SCC(=O)N(C)c3ccccc3)c1C2	·	–	–	·	–	–	–
CC1CCN(S(=O)(=O)c2cc(C(=O)NC3(C)CCS(=O)(=O)C3)ccc2Br)CC1 (stereo not drawn)	–	–	–	–	–	·	·
Cc1ccc(C(=O)N2CCC(Cc3ccccc3)CC2)cc1[N+](=O)[O-]	–	–	–	–	–	–	–
CCCCN(CCCC)C(=O)C1CC=CCC1C(=O)O (stereo not drawn)	–	–	–	–	–	·	·
COc1cc(S(=O)(=O)Nc2cccnc2)ccc1Cl	–	–	–	–	–	·	·
